From ChEMBL document CHEMBL3286354, “9- and 11-Substituted 4-azapaullones are potent and selective inhibitors of African trypanosoma” (Eur J Med Chem, 2014)
One block for each compound: values may come before it.

Key:
[1] = tested on: Trypanosoma brucei brucei; assay: Antitrypanosomal activity against Trypanosoma brucei brucei 427 assessed as viability at 30 uM after 24 hrs by Flow cytometry relative to control; assay type: functional
Outline: (§1)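 Single-concentration primary screen on infective T. b. brucei 427, seeded at 5×10^5 cells/mL in HMI-9/10% FBS, 37 °C, 5% CO2, for 24 h. Live cells were counted by flow cytometry with propidium iodide gating over a fixed 60 s acquisition. % viability is relative to the DMSO proliferation control. Triplicates; error as 2 SD.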

[2] = Toxicity in mouse macrophages at 48 uM after 24 hrs by xCELLingence assay relative to control; assay type: cell-based; conditions: macrophage
Outline: (§2)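 Mouse bone marrow-derived macrophages were seeded at 7.5×10^4 per well in DMEM with 2 mM L-glutamine and 10% heat-inactivated FCS for 24 h. They were then exposed for 24 h to each compound at its highest soluble concentration. Impedance (cell index) was read every 30 min. % toxicity = 100 − (cell index compound / cell index medium × 100).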

[3] = target: T1, Trypanothione synthetase (Trypanosoma brucei brucei) (UniProt Q86MC2); assay: Inhibition of Trypanosoma brucei brucei trypanothione synthetase assessed as residual activity at 30 uM after 15 mins incubation by Biomol Green phosphate release absorbance assay
T1 sequence (whole entry): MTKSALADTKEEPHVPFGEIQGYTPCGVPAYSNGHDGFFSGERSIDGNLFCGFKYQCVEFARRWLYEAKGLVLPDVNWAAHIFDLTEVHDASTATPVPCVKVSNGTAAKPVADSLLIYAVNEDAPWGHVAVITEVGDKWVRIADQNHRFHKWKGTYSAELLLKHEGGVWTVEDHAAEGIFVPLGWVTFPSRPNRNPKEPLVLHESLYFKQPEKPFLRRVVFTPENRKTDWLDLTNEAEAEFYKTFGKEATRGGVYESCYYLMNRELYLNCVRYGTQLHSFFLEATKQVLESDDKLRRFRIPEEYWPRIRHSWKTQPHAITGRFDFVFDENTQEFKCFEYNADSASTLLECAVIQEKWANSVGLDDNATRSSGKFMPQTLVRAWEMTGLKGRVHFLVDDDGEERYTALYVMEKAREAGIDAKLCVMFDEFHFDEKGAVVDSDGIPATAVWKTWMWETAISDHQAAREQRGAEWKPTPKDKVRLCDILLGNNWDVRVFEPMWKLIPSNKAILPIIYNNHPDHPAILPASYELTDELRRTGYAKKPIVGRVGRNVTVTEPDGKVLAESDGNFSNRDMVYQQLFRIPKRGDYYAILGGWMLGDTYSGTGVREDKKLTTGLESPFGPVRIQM

[4] = tested on: Trypanosoma brucei brucei; assay: Antitrypanosomal activity against Trypanosoma brucei brucei 427 assessed as viability at 5 uM after 24 hrs by Flow cytometry relative to control; assay type: functional; outline: as §1
[5] = Toxicity in mouse macrophages at 29 uM after 24 hrs by xCELLingence assay relative to control; assay type: cell-based; conditions: macrophage; outline: as §2
[6] = tested on: Trypanosoma brucei brucei; assay: Antitrypanosomal activity against Trypanosoma brucei brucei 427 assessed as viability after 24 hrs by Flow cytometry; assay type: functional, organism-based; conditions: Trypanosoma brucei, 427, 24 h
Outline: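 Infective bloodstream T. b. brucei 427 (cell line 449 carrying a redox biosensor) in HMI-9 with 10% FBS at 37 °C, 5% CO2. Cells were seeded at 5×10^5 cells/mL with two-fold serial dilutions from DMSO stocks and incubated 24 h. Viability was by propidium iodide exclusion flow cytometry. EC50 came from a sigmoidal Boltzmann fit or non-linear extrapolation, with error as 2 SD.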

[7] = Toxicity in mouse macrophages at 58 uM after 24 hrs by xCELLingence assay relative to control; assay type: cell-based; conditions: macrophage; outline: as §2
[8] = Toxicity in mouse macrophages at 59 uM after 24 hrs by xCELLingence assay relative to control; assay type: cell-based; conditions: macrophage; outline: as §2
[9] = Toxicity in mouse macrophages at 56 uM after 24 hrs by xCELLingence assay relative to control; assay type: cell-based; conditions: macrophage; outline: as §2
[10] = Toxicity in mouse macrophages at 54 uM after 24 hrs by xCELLingence assay relative to control; assay type: cell-based; conditions: macrophage; outline: as §2
[11] = Toxicity in mouse macrophages at 12 uM after 24 hrs by xCELLingence assay relative to control; assay type: cell-based; conditions: macrophage; outline: as §2
[12] = Toxicity in mouse macrophages at 24 uM after 24 hrs by xCELLingence assay relative to control; assay type: cell-based; conditions: macrophage; outline: as §2
[13] = Toxicity in mouse macrophages at 26 uM after 24 hrs by xCELLingence assay relative to control; assay type: cell-based; conditions: macrophage; outline: as §2
[14] = target: Cyclin-dependent kinase 2/cyclin E1 (Homo sapiens, UniProt P24941); assay: Inhibition of human recombinant CDK2/cyclin E; assay type: protein-complex assay
Outline: (§3)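 Radiometric kinase assays in buffer A (10 mM MgCl2, 1 mM EGTA, 1 mM DTT, 25 mM Tris-HCl pH 7.5, heparin) or buffer B, with ATP, 30 min at 30 °C. Products were captured on P81 phosphocellulose, washed in 1% phosphoric acid and scintillation counted. Activity is % of the uninhibited control. Substrates: histone H1 for CDK2/CDK5 (BSA added for CDK5), CDK7/9-Tide for CDK9, RS peptide for DYRK1A/CLK1, GS-1 for GSK-3, CKS peptide for CK1.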

[15] = target: Cyclin-dependent kinase 5/CDK5 activator 1 (Homo sapiens, UniProt Q00535); assay: Inhibition of human recombinant CDK5/p25; assay type: protein-complex assay; outline: as §3
CDK9/cyclin T1 = CDK9/cyclin T1 (Homo sapiens, UniProt P50750); assay: Inhibition of human recombinant CDK9/cyclin T; assay type: protein-complex assay; outline: as §3
[16] = Inhibition of pig brain CK1 delta/epsilon using CKS peptide substrate; design: species or system Sus scrofa; outline: as §3
[17] = target: Dual specificity protein kinase CLK1 (Mus musculus, UniProt P22518); assay: Inhibition of mouse recombinant CLK1; outline: as §3
[18] = target: Dual specificity tyrosine-phosphorylation-regulated kinase 1A (Homo sapiens, UniProt Q13627); assay: Inhibition of human recombinant DYRK1A; outline: as §3
[19] = target: Glycogen synthase kinase-3 (Sus scrofa, UniProt B2LUN4+I6LNT8); assay: Inhibition of pig brain GSK-3alpha/beta using GS-1 peptide substrate; outline: as §3
[20] = Inhibition of starfish CDK1/cyclinB using histone H1 substrate
[21] = Toxicity in mouse macrophages at 60 uM after 24 hrs by xCELLingence assay relative to control; assay type: cell-based; conditions: macrophage; outline: as §2
[22] = Toxicity in mouse macrophages at 5 uM after 24 hrs by xCELLingence assay relative to control; assay type: cell-based; conditions: macrophage; outline: as §2
[23] = Toxicity in mouse macrophages at 10 uM after 24 hrs by xCELLingence assay relative to control; assay type: cell-based; conditions: macrophage; outline: as §2

Chain of Dual specificity protein kinase CLK1 (P22518 whole entry): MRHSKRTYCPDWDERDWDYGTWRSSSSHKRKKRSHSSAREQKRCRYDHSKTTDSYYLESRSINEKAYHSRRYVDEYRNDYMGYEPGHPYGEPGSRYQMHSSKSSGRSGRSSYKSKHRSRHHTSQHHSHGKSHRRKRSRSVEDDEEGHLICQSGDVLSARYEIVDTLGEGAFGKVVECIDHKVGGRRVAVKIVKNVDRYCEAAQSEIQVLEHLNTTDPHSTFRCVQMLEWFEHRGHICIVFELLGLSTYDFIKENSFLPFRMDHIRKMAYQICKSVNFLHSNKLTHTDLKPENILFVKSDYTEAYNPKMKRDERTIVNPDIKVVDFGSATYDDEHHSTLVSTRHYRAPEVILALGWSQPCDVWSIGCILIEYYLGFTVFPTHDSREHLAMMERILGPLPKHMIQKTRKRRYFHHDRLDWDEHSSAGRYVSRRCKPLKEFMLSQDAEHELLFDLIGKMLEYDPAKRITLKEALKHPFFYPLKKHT
Chain of Cyclin-dependent kinase 5/CDK5 activator 1 (Q00535 whole entry): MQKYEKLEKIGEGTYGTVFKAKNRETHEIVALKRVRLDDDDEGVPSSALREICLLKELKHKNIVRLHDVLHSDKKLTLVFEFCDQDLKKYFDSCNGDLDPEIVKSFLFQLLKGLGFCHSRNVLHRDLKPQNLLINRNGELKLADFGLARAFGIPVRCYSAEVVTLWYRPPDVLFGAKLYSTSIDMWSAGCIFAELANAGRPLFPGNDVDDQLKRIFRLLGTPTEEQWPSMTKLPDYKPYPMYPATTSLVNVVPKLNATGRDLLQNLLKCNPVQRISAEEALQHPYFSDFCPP
Chain of Cyclin-dependent kinase 5/CDK5 activator 1 (Q15078 whole entry, further chain): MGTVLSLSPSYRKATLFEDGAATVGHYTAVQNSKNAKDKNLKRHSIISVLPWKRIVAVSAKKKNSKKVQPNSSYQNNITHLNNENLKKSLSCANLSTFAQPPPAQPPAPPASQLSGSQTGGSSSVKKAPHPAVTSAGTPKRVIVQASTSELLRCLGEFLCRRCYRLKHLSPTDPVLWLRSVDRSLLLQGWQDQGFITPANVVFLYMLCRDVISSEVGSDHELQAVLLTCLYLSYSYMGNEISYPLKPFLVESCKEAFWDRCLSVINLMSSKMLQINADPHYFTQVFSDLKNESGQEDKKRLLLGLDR
Chain of CDK9/cyclin T1 (O60563 whole entry): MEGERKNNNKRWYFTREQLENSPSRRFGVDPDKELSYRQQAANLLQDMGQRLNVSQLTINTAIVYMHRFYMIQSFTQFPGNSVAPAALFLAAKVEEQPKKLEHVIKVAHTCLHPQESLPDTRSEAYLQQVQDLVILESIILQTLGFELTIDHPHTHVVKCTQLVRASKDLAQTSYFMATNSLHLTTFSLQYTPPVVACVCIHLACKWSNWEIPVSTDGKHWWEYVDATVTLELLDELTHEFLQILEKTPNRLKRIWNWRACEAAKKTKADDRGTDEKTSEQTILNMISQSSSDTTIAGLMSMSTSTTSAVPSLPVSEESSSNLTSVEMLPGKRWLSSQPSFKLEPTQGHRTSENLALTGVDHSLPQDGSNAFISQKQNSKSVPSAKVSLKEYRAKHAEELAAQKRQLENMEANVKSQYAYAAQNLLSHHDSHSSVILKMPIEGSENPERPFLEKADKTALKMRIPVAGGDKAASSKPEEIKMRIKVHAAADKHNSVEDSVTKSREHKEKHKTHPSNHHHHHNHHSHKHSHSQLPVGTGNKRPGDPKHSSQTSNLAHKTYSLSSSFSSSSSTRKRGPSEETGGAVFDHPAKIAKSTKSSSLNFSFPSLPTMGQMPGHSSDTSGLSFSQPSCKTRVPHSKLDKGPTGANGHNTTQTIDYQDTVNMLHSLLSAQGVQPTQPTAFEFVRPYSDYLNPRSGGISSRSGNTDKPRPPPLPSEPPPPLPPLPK
Chain of CDK9/cyclin T1 (P50750 whole entry): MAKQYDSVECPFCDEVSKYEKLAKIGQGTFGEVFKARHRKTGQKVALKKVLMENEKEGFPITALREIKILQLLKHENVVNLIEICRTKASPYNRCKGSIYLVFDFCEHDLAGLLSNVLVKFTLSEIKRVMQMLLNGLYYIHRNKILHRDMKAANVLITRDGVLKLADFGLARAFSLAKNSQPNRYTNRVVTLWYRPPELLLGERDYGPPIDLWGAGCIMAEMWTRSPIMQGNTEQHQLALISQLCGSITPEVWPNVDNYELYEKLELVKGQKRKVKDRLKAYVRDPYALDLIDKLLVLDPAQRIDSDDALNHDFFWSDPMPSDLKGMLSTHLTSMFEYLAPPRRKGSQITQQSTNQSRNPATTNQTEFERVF

Activity [3]: 80.4%
SMILES: COc1ccc(C(=O)/C=C/c2cccc3c4c([nH]c23)-c2cccnc2NC(=O)C4)cc1
Activity [1]: 79.9% | Activity [2]: 16.5%

Activity [3]: 67.5%
SMILES: O=C(/C=C/c1ccc2[nH]c3c(c2c1)CC(=O)Nc1ncccc1-3)NCc1ccccc1
Activity [4]: 12.1% | Activity [5]: < 0%

EC50 [6]: 2.5 µM | Activity [3]: 68.1%
SMILES: O=C(/C=C/c1ccc2[nH]c3c(c2c1)CC(=O)Nc1ncccc1-3)Nc1ccccc1
Activity [4]: < 10% | Activity [7]: < 0%

Activity [3]: 91.5%
SMILES: CCN(CC)C(=O)/C=C/c1ccc2[nH]c3c(c2c1)CC(=O)Nc1ncccc1-3
Activity [1]: 22.1% | Activity [8]: < 0%

Activity [3]: 102%
SMILES: CCN(CC)C(=O)/C=C/c1cccc2c3c([nH]c12)-c1cccnc1NC(=O)C3
Activity [1]: 81.6% | Activity [9]: < 0%

Activity [3]: 90.2%
SMILES: O=C1Cc2c([nH]c3ccc(/C=C/C(=O)c4ccco4)cc23)-c2cccnc2N1
Activity [1]: 21.9% | Activity [10]: 17.6%

Activity [3]: 77.6%
SMILES: COc1ccc(C(=O)/C=C/c2ccc3[nH]c4c(c3c2)CC(=O)Nc2ncccc2-4)cc1
Activity [4]: 44.5% | Activity [11]: 20.3%

Activity [3]: 79.8%
SMILES: O=C1Cc2c([nH]c3ccc(/C=C/C(=O)c4ccc(Cl)cc4)cc23)-c2cccnc2N1
Activity [4]: 38.4% | Activity [2]: 4.73%

EC50 [6]: 0.45 µM | Activity [3]: 81.8%
SMILES: O=C(/C=C/c1cccc2c3c([nH]c12)-c1cccnc1NC(=O)C3)NCc1ccccc1
Activity [4]: < 10% | Activity [12]: 4.16%

EC50 [6]: 0.18 µM | IC50 [14]: > 10 µM | IC50 [15]: > 10 µM | IC50 (CDK9/cyclin T1): > 10 µM | IC50 [16]: > 10 µM | IC50 [17]: > 10 µM | IC50 [18]: > 10 µM | IC50 [19]: > 10 µM | Activity [3]: 91.1%
SMILES: O=C1Cc2c([nH]c3c(/C=C/C(=O)c4ccccc4)cccc23)-c2cccnc2N1
Activity [4]: < 10% | Activity [13]: 28.3% | IC50 [20]: > 10 µM

Activity [3]: 73.2%
SMILES: O=C1Cc2c([nH]c3c(/C=C/C(=O)c4ccc(Cl)cc4)cccc23)-c2cccnc2N1
Activity [4]: 74.6% | Activity [11]: 9.2%

Activity [3]: 61.9%
SMILES: O=C1Cc2c([nH]c3ccc(/C=C/C(=O)c4ccccc4)cc23)-c2cccnc2N1
Activity [4]: 54% | Activity [13]: 7.6%

EC50 [6]: 0.12 µM | IC50 [14]: > 10 µM | IC50 [15]: > 10 µM | IC50 (CDK9/cyclin T1): > 10 µM | IC50 [16]: 0.49 µM | IC50 [17]: > 10 µM | IC50 [18]: > 10 µM | IC50 [19]: > 10 µM | Activity [3]: 94.6%
SMILES: O=C(/C=C/c1cccc2c3c([nH]c12)-c1cccnc1NC(=O)C3)Nc1ccccc1
Activity [4]: < 10% | Activity [21]: 74.7% | IC50 [20]: > 10 µM

Activity [3]: 112%
SMILES: O=C1Cc2c([nH]c3c(I)cccc23)-c2cccnc2N1
Activity [1]: 61.3% | Activity [22]: 4.4%

Activity [3]: 96.7%
SMILES: O=C1Cc2c([nH]c3ccc(I)cc23)-c2cccnc2N1
Activity [1]: 72.1% | Activity [23]: 12.3%
